Compound activity (PubChem)
Sampled rows, rich in hits. Any-hit rate of the full collection: about 2.9%.
Runt-CBFb FRET: Runt domain-CBFb interaction inhibition; hit rate 0.46% among 220,000; inhibition, % at 20 µM; Q01196+Q13951; Cerulean-Runt/Venus-CBFb FRET ratio 530/480, 1 h;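 active = inhibition over about 50% at 20 µM in the single-dose screen, limit read from the data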;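 also: 0% = DMSO wells and 100% = excess unlabeled CBFb competitor control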
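Schedule: protein complex preformed 1 h, compound exposure 1 h, room temperature, dark; test system: Cerulean-labeled Runt domain protein; amount: 100 nM per protein; buffer or medium: Tris 50 mM pH 7.5, KCl, K2SO4, 0.01% BSA; read-out: loss of energy transfer signal; detection: FRET fluorescence; controls: 5 µM unlabeled CBFb as full-inhibition high control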
PfM18AAP inh: PfM18AAP enzyme inhibition; recombinant PfM18AAP, H-Glu-NHMec fluorogenic cleavage; hit rate 1.2% among 290,000; AID 1822; inhibition, % at 7.35 µM;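 active = inhibition above the campaign mean inhibition over all tested compounds plus 3 SD, cut at about 28% in these data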;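 also: 0% = plate median of test compound wells and 100% = 2 mM ZnCl2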
RanGTP-Imp inh: disruptors of Ran-importin-beta complex formation – biochemical, FRET, CFP-Ran, YFP-importin-beta, homogeneous, primary screen; cell-free CFP-Ran/YFP-importin-beta FRET ratio; inhibition, % (concentration not given with the values); hit rate 1.1% among 300,000; AID 2216;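 active = more than half of the replicate wells show a fall in the fluorescence ratio signal beyond about 16%, limit read from the data, passing the limit was not always enough; inconclusive = exactly half of the replicate wells pass the set limit; inactive = fewer than half of replicates pass the limit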;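 also: 0% = DMSO wells and 100% = Ran loaded with GDP instead of GTP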
Runt-SMMHC FRET: inhibitors of human RUNX1 Runt domain binding to CBFb-SMMHC; Q01196+Q13951; Cerulean-Runt/Venus-CBFb-SMMHC FRET ratio 530/480, 1 h; inhibition, % at 20 µM; hit rate 0.74% among 220,000; AID 1434;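 active = mean inhibition across duplicate retests at 20 µM reaching about 50%, limit read from the data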;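 also: 0% = DMSO wells and 100% = wells with excess untagged CBFb-SMMHC; inhibitors lower the FRET ratio by blocking Runt binding to CBFb-SMMHC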
Hck-Nef inh: blocks Nef-activated human Hck kinase. P08631. Recombinant Hck-YEEI plus Nef, Z-Lyte FRET kinase assay. inhibition, % at 20 µM. hit rate 0.68% among 220,000. AID 463187;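 active = Hck-Nef kinase inhibition above about 50%, limit read from the data; inactive = inhibition below that limit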;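 also: 0% = DMSO with Hck plus Nef and 100% = Hck alone without Nef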
Target sequence (P08631 whole entry, looked up): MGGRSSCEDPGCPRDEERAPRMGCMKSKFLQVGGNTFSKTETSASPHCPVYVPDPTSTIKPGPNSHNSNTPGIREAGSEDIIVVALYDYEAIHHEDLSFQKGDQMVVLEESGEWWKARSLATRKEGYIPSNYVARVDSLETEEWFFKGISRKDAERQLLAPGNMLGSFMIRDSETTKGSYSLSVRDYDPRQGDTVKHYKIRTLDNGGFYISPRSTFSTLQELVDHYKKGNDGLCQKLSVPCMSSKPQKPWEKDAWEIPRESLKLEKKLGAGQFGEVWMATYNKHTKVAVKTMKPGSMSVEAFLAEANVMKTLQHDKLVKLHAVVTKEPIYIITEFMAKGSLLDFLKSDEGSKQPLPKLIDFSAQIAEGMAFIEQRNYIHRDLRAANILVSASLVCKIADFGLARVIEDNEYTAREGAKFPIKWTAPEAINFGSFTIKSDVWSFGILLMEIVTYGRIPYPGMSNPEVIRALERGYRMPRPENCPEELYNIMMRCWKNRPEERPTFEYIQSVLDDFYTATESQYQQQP
RBBP9 inhibitor: blocks human serine hydrolase RBBP9; inhibition, % at 7.94 µM; AID 1515; hit rate 0.2% among 220,000; recombinant RBBP9, FP-Rh probe fluorescence polarization;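 active = inhibition above the campaign mean of all tested compounds plus 3 SD, cut at about 14% in these data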;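 also: plate controls were DMSO wells with RBBP9 for no effect and wells lacking RBBP9 protein for full effect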
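Assay system: recombinant human RBBP9; Reagent: Serine-hydrolase probe FP-Rh, 375 nM pre-mixing; Doses: 7.94 µM single dose, 0.794% DMSO; Incubation: 30 min then 45 min, 25 °C; Detection: fluorescence polarization (mP), excitation 525 nm, emission 598 nm; Evaluation: percent inhibition from mP, scaled between DMSO and no-protein wells.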
* marks the source's active call; other numbers are inactive results; ? = inconclusive; . = not tested or not shown.

SMILES	Runt-CBFb FRET	PfM18AAP inh	RanGTP-Imp inh	Runt-SMMHC FRET	Hck-Nef inh	RBBP9 inhibitor
CCOc1ccc(NC(=S)NNC(=S)Nc2cccc(C(F)(F)F)c2)cc1	19	15	22*	7	2	1
Cc1cccn2c(=O)c(/C=C(\C#N)C(=O)NCc3ccco3)c(N3CCC(C(N)=O)CC3)nc12	71*	-1	3	.	5	-5
Cc1ccccc1C(=O)NCC(C)NC(=O)c1ccccc1C (stereo unspecified)	.	.	-1	.	.	.
CCOC(=O)C1CCCN(c2cc(=O)n(Cc3ccc(F)cc3)c(=O)[nH]2)C1 (stereo unspecified)	-2	1	12	-2	0	-8
COCCCNC(=S)NNC(=O)Cn1nc(C)c(Br)c1C	-1	30*	4	0	-3	1
Cc1nc(S(=O)(=O)Nc2ccccc2C(=O)NCC2CC2)cn1C	2	-3	?	2	16	-9
COc1cc(-n2nc(C)c3c2OC(N)=C(C#N)C3c2ccccc2)c(Cl)c(Br)c1O (stereo unspecified)	5	15	65*	8	1	-1
COc1ccc(CCNS(=O)(=O)CCNC(=O)c2ccc(OC)cc2)cc1	.	.	5	.	.	.
CCOc1ccccc1Nc1ccnc2cc(Cl)ccc12	-1	1	-4	3	43	4
COC(=O)Cc1cc(=O)n2[nH]c(C)nc2n1	-1	-1	18*	3	-10	-1
O=c1c2cccnc2[nH]c(=S)n1CCCN1CCN(c2ccc(F)cc2)CC1	3	-7	0	1	0	-12
O=[N+]([O-])c1ccc(N2CCN(CC3CCCCC3)CC2)cc1	.	4	-3	.	.	.
Cc1ccc(-c2n[nH]c(=S)nc2-c2ccc(C)cc2)cc1	.	-9	-2	.	.	.
COc1ccc(C2=CC(c3ccco3)n3ncnc3N2)cc1 (stereo unspecified)	-64	22	.	87*	-48	-2
CCN=C1NN=C(c2ccc(C)cc2)CS1	6	14	-3	-1	0	0
CCc1nnc(NC(=O)C2COc3ccccc3O2)s1 (stereo unspecified)	1	6	6	1	-2	-4
COc1ccc([N+](=O)[O-])cc1NC(=O)Cc1ccccc1Cl	0	-2	-4	-3	3	-5
CC(C)Cc1nnc(NC(=O)C2CCCC2)s1	.	2	-4	.	.	.
COc1ccc(CNC(=O)C2CCN(S(=O)(=O)c3ccc(Br)s3)CC2)cc1	.	4	4	.	.	.
Cc1ccc(C)c(NCC(=O)c2ccc(Cl)cc2)c1	.	28*	-1	.	.	.
Cc1ccc(C2C3=C(CC(C)(C)CC3=O)N(CCN3CCOCC3)C3=C2C(=O)CC(C)(C)C3)cc1	10	-6	125*	79*	38	-4
Cc1cccc2cc3c(NC(=O)c4ccccn4)nn(C)c3nc12	57*	16	35*	86	26	-5
O=C(NNc1ccc(Cl)cc1)c1c(F)cccc1Cl	0	31*	1	-2	17	-5
C#CCOc1ccc(C2C3=C(CCCC3=O)N(CC(=O)O)C3=C2C(=O)CCC3)cc1Br	.	-4	117*	.	.	.
Cc1ccc2nc3c(cc(C(=O)NC4CCCCC4)c(=N)n3C3CCCCC3)c(=O)n2c1	.	-2	182*	.	.	.
SMILES	Runt-CBFb FRET	PfM18AAP inh	RanGTP-Imp inh	Runt-SMMHC FRET	Hck-Nef inh	RBBP9 inhibitor
COc1ccccc1Nc1ncc(C(=O)N2CCN(Cc3ccc(OC)c(OC)c3OC)CC2)c2ccccc12	-4	-2	5	1	4	0
COc1cccc(/C=C2/SC(=O)N(C)C2=O)c1OCc1ccc(C(=O)O)cc1	2	29*	4	2	1	2
COc1ccc(CC(=O)Nc2cccc(/C(C)=N/NC(=O)C3(C)CC3(Br)Br)c2)cc1 (stereo unspecified)	.	-10	0	.	.	.
O=C(NNC(=O)c1ccc(Br)s1)NC1CCCCC1	.	28*	5	.	.	.
COc1cc(C2C(C#N)=C(N)Oc3n[nH]c(-c4cccs4)c32)cc(OC)c1O (stereo unspecified)	1	28*	?	-17	10	1
CCc1nnc(NC(=O)CSc2nnc(COc3ccccc3C)o2)s1	2	27	3	2	-1	-9
COc1ccc(NC(=S)Nc2ccccc2)c(OC)c1	4	-6	-2	-1	17	3
CC(C)N1CC=C2C(C#N)=C(N)C(C#N)(C#N)[C@H](c3ccoc3)[C@H]2C1	49	15	55*	60*	19	-2
Cc1ccc(C(=O)N/C(=C/c2ccco2)C(=O)Nc2cccc(C(=O)O)c2)cc1	.	30*	1	.	.	.
O=C(CSc1nccc(=O)[nH]1)Nc1cccc2ccccc12	.	0	8	.	.	.
CCOCCCNc1nc2nc3ccc(C)cn3c(=O)c2cc1C(=O)NCC1CCCO1 (stereo unspecified)	.	2	-1	.	199*	-11
Cc1cc(=O)n2c3ccccc3n(CC(O)CN3CCOCC3)c2c1C#N (stereo unspecified)	-1	-8	130*	1	-7	-9
COc1cc(/C=N/Nc2ccccc2)ccc1O	.	19	-1	.	.	.
COc1ccc2cc(-c3cc(C(=O)OCC(=O)NC4CCS(=O)(=O)C4)c4ccccc4n3)ccc2c1 (stereo unspecified)	-9	5	24*	79*	15	-8
O=C(NC1CCCCC1)c1ccc2[nH]c(=O)c(=O)[nH]c2c1	.	3	-1	.	.	.
CC(C)(C)NC(=O)C(=O)NC(=O)c1c(F)cccc1Cl	-1	-9	7	0	7	-9
COCCCNC(=S)Nc1cc2oc3ccccc3c2cc1OC	.	9	?	.	.	.
C=CCn1c(=N)c(C(=O)NCCCOC)cc2c(=O)n3cc(C)ccc3nc21	10	11	2	79*	187*	-1
COCCNC(=O)Nc1ccc2nc(-c3cccs3)c(-c3cccs3)nc2c1	15	-2	120*	81*	2	-7
O=C(CN1CCCCC1)Nc1c2c(nc3ccccc13)N(c1ccccc1)CC2	0	4	3	5	91*	-3
COc1c(O)cccc1[C@@H](O)C1CCN(CCc2ccc(F)cc2)CC1	.	.	-47	.	.	.
